Among the data in ChEMBL document CHEMBL1122878, “New antihistaminic N-heterocyclic 4-piperidinamines. 3. Synthesis and antihistaminic activity of N-(4-piperidinyl)-3H-imidazo[4,5-b]pyridin-2-amines” (1985) are ED50 values, retold here.

A value given as a limit tells only on which side of the number the result lay.

What is called ED50 is the midpoint of the dose-response relation.

Assay type in all cases: functional
Test [1] deals with Rattus norvegicus. The test is described as follows: In vivo antihistaminic activity after 2 hours of oral administration using 48/80 lethality test in rat. The method in brief:
(§1)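 Male inbred Wistar rats, 230–270 g, starved overnight, housed at 21 ± 1 °C and 65 ± 5% RH. Protection was survival at 4 h. ED50 by Finney from five rats per dose, at least three doses in a geometric series 0.0025–40 mg/kg.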

Test [2] relates to Rattus norvegicus. Description: In vivo antihistaminic activity after 1 hour of subcutaneous administration using 48/80 lethality test in rat. Conditions: sc. The method in brief:
as §1

Test [3] relates to Cavia porcellus. Description: In vivo antihistaminic activity after 48 hr of oral administration using histamine lethality test in guinea pig. The method in brief: (§2)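 Male albino guinea pigs, 280–360 g. Compound given orally in twofold dose increments 3, 24, 48 or 96 h before an iv challenge with histamine dihydrochloride at 1.25 mg/kg. Protection was survival at 1 h. PD50 with confidence limits by Finney, using 4–6 animals per dose and time point, at least three doses from a geometric series 0.0025–5.0 mg/kg.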

Test [4] deals with Cavia porcellus. Description: In vivo antihistaminic activity after 24 hr of oral administration using histamine lethality test in guinea pig. In outline: as §2
The subject of test [5] is Cavia porcellus. Description: In vivo antihistaminic activity after 3 hr of oral administration using histamine lethality test in guinea pig. The method in brief:
as §2

The subject of test [6] is Cavia porcellus. The test is described as follows: In vivo antihistaminic activity after 48 hr of oral administration using histamine lethality test in guinea pig. The method in brief: as §2
The test system of test [7] is Cavia porcellus. The test is described as follows: In vivo antihistaminic activity after 96 hr of oral administration using histamine lethality test in guinea pig. The method in brief:
as §2

For test [8], the system named is Cavia porcellus. Description: In vivo antihistaminic activity after 3 hr of oral administration using histamine lethality test in guinea pig. In outline:
as §2

Test [9] concerns Cavia porcellus. Description: In vivo antihistaminic activity after 24 hr of oral administration using histamine lethality test in guinea pig. In outline: as §2

On to `Fc1ccc(Cn2c(NC3CCN(C/C=C/c4ccccc4)CC3)nc3cccnc32)cc1`, for which the 50% effective dose (ED50) was over 2.5 mg/kg in test [1] and 1.25 mg/kg in test [2].

`c1ccc(Cn2c(NC3CCN(CCC(c4ccccc4)c4ccccc4)CC3)nc3cccnc32)cc1` gave an ED50 in [2] of over 2.5 mg/kg.

Take `c1ccc(CCN2CCC(Nc3nc4cccnc4n3Cc3ccccc3)CC2)cc1`: the median effective dose (ED50) is over 2.5 mg/kg in test [1] and 0.08 mg/kg in test [2].

In the case of `Oc1nc2ccccc2n1CCCN1CCC(Nc2nc3cccnc3n2Cc2ccc(F)cc2)CC1`, the ED50 in [1] was 2.5 mg/kg; in test [2] it was 0.63 mg/kg.

`Cc1cccc(C)c1NC(=O)CN1CCC(Nc2nc3cccnc3n2Cc2ccccc2)CC1` returned an ED50 in [2] of over 2.5 mg/kg.

As for `c1ccc(Cn2c(NC3CCN(C4CCCCC4)CC3)nc3cccnc32)cc1`, the ED50 in [1] is over 2.5 mg/kg; in test [2], 0.63 mg/kg.

As for `O=C(NCCN1CCC(Nc2nc3cccnc3n2Cc2ccccc2)CC1)c1ccc(F)cc1`, the ED50 in test [1] stood at 1.25 mg/kg; in test [2], 0.08 mg/kg.

In the case of `O=C(CCCN1CCC(Nc2nc3cccnc3n2Cc2ccccc2)CC1)c1ccc(F)cc1`, the results for the ED50 in [1] and in test [2] were 1.25 mg/kg and 0.31 mg/kg, respectively.

`Fc1ccc(Cn2c(NC3CCN(CCCC(c4ccc(F)cc4)c4ccc(F)cc4)CC3)nc3cccnc32)cc1` displayed an ED50 in [2] of over 2.5 mg/kg.

`CC(C)N1CCC(Nc2nc3cccnc3n2Cc2ccccc2)CC1`: the ED50 is over 2.5 mg/kg in test [1] and 0.63 mg/kg in test [2].

Turning to `CN1CCC(Nc2nc3cccnc3n2Cc2ccccc2)CC1`, the ED50 in test [1] was over 2.5 mg/kg; in [2] it was 0.08 mg/kg.

Take `CCCCN1CCC(Nc2nc3cccnc3n2Cc2ccccc2)CC1`: the ED50 is over 2.5 mg/kg in test [1] and 0.16 mg/kg in test [2].

With `Fc1ccc(Cn2c(NC3CCN(CCc4ccccc4)CC3)nc3cccnc32)cc1`, the ED50 was over 2.5 mg/kg in test [1] and 0.31 mg/kg in test [2].

With `CN(C)C(=O)C(CCN1CCC(Nc2nc3cccnc3n2Cc2ccccc2)CC1)(c1ccccc1)c1ccccc1`, the ED50 in test [2] was over 2.5 mg/kg.

For `C=CCN1CCC(Nc2nc3cccnc3n2Cc2ccccc2)CC1`, the 50% effective dose (ED50) in test [1] was over 2.5 mg/kg; in test [2] it was 0.31 mg/kg.

In the case of `Fc1ccc(Cn2c(NC3CCN(CCc4cccs4)CC3)nc3cccnc32)cc1`, the 50% effective dose (ED50) in test [1] is over 2.5 mg/kg; in [2] it was 0.16 mg/kg.

With `CN1CCC(Nc2nc3cccnc3n2Cc2ccc(F)cc2)CC1`, the ED50 in test [1] was over 2.5 mg/kg; in test [2] it was 0.08 mg/kg.

In the case of `Fc1ccc(OCCCN2CCC(Nc3nc4cccnc4n3Cc3ccccc3)CC2)cc1`, the ED50 in test [1] and in test [2] was 1.25 mg/kg each time.

Take `CCn1nnn(CCN2CCC(Nc3nc4cccnc4n3Cc3ccc(F)cc3)CC2)c1=O`: the ED50 in [1] is over 2.5 mg/kg; in [2], 0.31 mg/kg.

For `Fc1ccc(Cn2c(NC3CCN(CCCOc4ccccc4)CC3)nc3cccnc32)cc1`, the ED50 in test [1] and in test [2] was 0.31 mg/kg throughout.

On to `c1ccc(Cn2c(NC3CCN(CCN4CCOCC4)CC3)nc3cccnc32)cc1`, for which the ED50 in [1] was 2.5 mg/kg; in test [2], 0.63 mg/kg.

As for `COc1ccc(CCN2CCC(Nc3nc4cccnc4n3Cc3ccccc3)CC2)cc1`, the ED50 in test [1] turned out to be 0.31 mg/kg; in test [2], 0.16 mg/kg.

Consider `O=C(CCCN1CCC(Nc2nc3cccnc3n2Cc2ccc(F)cc2)CC1)c1ccc(F)cc1`, for which the ED50 stood at 1.25 mg/kg in [1] and 0.04 mg/kg in test [2].

Consider `COc1ccc(CCN2CCC(Nc3nc4cccnc4n3Cc3ccc(F)cc3)CC2)cc1`, for which the ED50 in test [3] stood at 0.25 mg/kg; in test [1] it was 0.16 mg/kg; in [4], 0.12 mg/kg; in [2], 0.31 mg/kg; in [5], 0.16 mg/kg.

Consider `Fc1ccc(Cn2c(NC3CCN(CCc4ccccn4)CC3)nc3cccnc32)cc1`, for which the ED50 is 0.31 mg/kg in test [1] and 0.04 mg/kg in [2].

With `C(=C\c1ccccc1)/CN1CCC(Nc2nc3cccnc3n2Cc2ccccc2)CC1`, the ED50 in [1] and in test [2] was 1.25 mg/kg each time.

Consider `c1ccc(Cn2c(NC3CCN(CC4COc5ccccc5O4)CC3)nc3cccnc32)cc1` (stereo not drawn), for which the median effective dose (ED50) in test [1] is over 2.5 mg/kg; in test [2], 0.63 mg/kg.

As to `OC(COc1ccccc1)CN1CCC(Nc2nc3cccnc3n2Cc2ccccc2)CC1` (stereo not drawn), the results for the ED50 in test [1] and in test [2] were 0.63 mg/kg and 0.16 mg/kg, respectively.

As to `c1ccc(Cn2c(NC3CCN(CCOc4ccccc4)CC3)nc3cccnc32)cc1`, the ED50 in test [1] was found to be 1.25 mg/kg; in test [2], 0.31 mg/kg.

As for `COc1ccc(CCN2CCC(Nc3nc4ccccc4n3Cc3ccc(F)cc3)CC2)cc1` [ASTEMIZOLE], the ED50 in test [6] came out at 0.04 mg/kg; in test [7], 0.19 mg/kg; in [8] it was 0.33 mg/kg; in [1], 0.11 mg/kg; in [2], 0.11 mg/kg; in [9] it was 0.07 mg/kg.
